Screens: PubChem BioAssay, several laboratories
XBP1 UPR activ – adaptive UPR (XBP1) activation; CHO-XBP1 luciferase reporter, IRE1-XBP1 UPR activation, luminescence; percent of tunicamycin response, DMSO as zero; activation, % at 20 µM; actives 0.33% (n = 330,000);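 active = versus positive control, 20 µM dose yields 30% or more activation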;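 note: 100% = tunicamycin at 10 µg/mL and 0% = DMSO only wells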
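assay system = CHO-XBP1 luciferase reporter cells | amount = 1000 cells/well | buffer or medium = F12 plus 10% FBS | compound dosing = single point, 20 µM final compound, 1% DMSO | incubation = 16-18 h cell attachment at 37 °C, then 6 h compound exposure | detection = Steady-Glo luminescence read | controls = tunicamycin 10 µg/mL and vehicle-only wells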
VLA-4 inh – inhibition in a human VLA-4 binding assay | P13612 | VLA-4 expressing cells, ligand binding flow cytometry | inhibition, % (about 7 µM as worked out from the volumes in the protocol) | actives 0.2% (n = 330,000) | AID 2557; in the data active = inhibition above about 50%
Beta2AR agonist – agonists of human beta-2 adrenergic receptor inducing internalization. actives 0.43% (n = 340,000). AID 504454. Am2.2-beta2AR cells, FAP receptor internalization, flow cytometry. P07550. response, % (concentration not given with the values);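 active = response above a set limit, near 3 SD of response in nonfluorescent compounds, cut at about 42% in these data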
Target sequence (P07550 whole entry, looked up): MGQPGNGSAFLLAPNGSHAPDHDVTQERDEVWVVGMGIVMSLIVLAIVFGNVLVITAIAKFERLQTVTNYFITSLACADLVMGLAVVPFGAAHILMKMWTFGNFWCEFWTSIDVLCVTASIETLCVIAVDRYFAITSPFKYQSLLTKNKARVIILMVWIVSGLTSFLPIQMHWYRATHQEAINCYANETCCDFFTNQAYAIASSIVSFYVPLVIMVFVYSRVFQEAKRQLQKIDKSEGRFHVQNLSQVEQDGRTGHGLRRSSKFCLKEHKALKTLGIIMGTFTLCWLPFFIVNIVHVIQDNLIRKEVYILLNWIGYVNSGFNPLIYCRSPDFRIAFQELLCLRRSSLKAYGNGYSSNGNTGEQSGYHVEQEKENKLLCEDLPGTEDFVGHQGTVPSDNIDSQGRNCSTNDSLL
CHOP UPR activ – activators of apoptotic arm of unfolded protein response (CHOP); CHO-CHOP luciferase reporter, UPR activation, luminescence; percent of tunicamycin response over DMSO baseline; actives 0.34% (n = 330,000); AID 449763; activation, % at 10 µM;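 active = at 10 µM dose, activation of 40% or more, normalized to positive control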;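 note: 100% = tunicamycin at 10 µg/mL and 0% = DMSO alone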
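Evaluation: % reporter activation, DMSO baseline versus tunicamycin full activation; System: CHO-CHOP luciferase reporter cell line; Input: 500 cells/well; Incubation: 6 h compound treatment, 37 °C; Measured by: Steady-Glo luciferase luminescence; Dosing: one dose, 10 µM in 0.5% DMSO; Buffer or medium: F12 medium, 10% FBS; Benchmarks: positive tunicamycin 10 µg/mL, negative DMSO alone.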
CHOP inh – blocks CHOP induction under ER stress; AID 2732; inhibition, % at 10 µM; actives 3.8% (n = 220,000); CHO-K1 CHOP-promoter luciferase, tunicamycin-induced, 15-18 h;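 active = compounds that reduced the stress-induced luciferase reporter signal by more than about 70% of percent inhibition, limit read from the data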;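 note: 0% = tunicamycin plus vehicle and 100% = wells without tunicamycin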
CHOP inh conf – confirmation of CHOP induction inhibitors | shares compounds with CHOP inh | CHO-CHOP promoter luciferase reporter, tunicamycin-induced, luminescence | inhibition, % at 10 µM | actives 45% (n = 2,100) | AID 504437;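 active = mean of three repeat readings of reporter signal inhibition above a set limit, cut at about 70% in these data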;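 note: 0% = tunicamycin plus vehicle and 100% = wells lacking tunicamycin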
UPR CHOP confirm – confirmation of apoptotic unfolded protein response (CHOP) activators; shares compounds with CHOP UPR activ; CHO-CHOP cells, CHOP-luciferase reporter luminescence; percent of tunicamycin response, DMSO as zero; activation, % at 10 µM; actives 64% (n = 1,000); AID 463112; in the data active = activation above about 33%;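 note: 0% = DMSO wells and 100% = tunicamycin 10 µg/mL wells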
XBP1 UPR conf – adaptive UPR (XBP1) activation, confirmed | shares compounds with XBP1 UPR activ | CHO-XBP1 IRE1-XBP1 luciferase reporter, luminescence | activation, % at 20 µM | actives 63% (n = 1,000);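 active = reporter signal at least 30% of the positive control's activation in two or more of four replicate wells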;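 note: plate controls were DMSO negative control for no effect and tunicamycin 10 µg/mL positive control for full effect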
B2AR ag CP1 – activates human beta-2 adrenergic receptor; shares compounds with Beta2AR agonist; Am2.2-beta2AR cells, FAP surface receptor, flow cytometry; hits give low values; percent response (surface receptor), % at 10 µM; actives 25% (n = 1,100); AID 540358;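 active = surface receptor percent response at or below 58%, roughly 3 SD from nonfluorescent compounds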
B2AR FAP counter – flagged in Am2.2 fluorescence counterscreen for beta-2AR agonists | shares compounds with Beta2AR agonist | 1,100 tested, under 10 active | Am2.2 cells, FAP fluorogen flow cytometry; hits give low values | calls only at 10 µM;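 active = percent response below a set limit in fluorescence channel 1 and below 50% in channel 8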
Numbers without * were called inactive; i = inactive; . = no result given; ! = not confirmed by another sample. Only a selection was taken, and hits are over-represented in it overall.

SMILES	XBP1 UPR activ	VLA-4 inh	Beta2AR agonist	CHOP UPR activ	CHOP inh	CHOP inh conf	XBP1 UPR conf	others
CC(C)=CCCC1(C)C=Cc2c(c(C)cc3c2[nH]c2cc(O)ccc23)O1 (stereo not drawn)	62.8*	36.8	-7.4	3.5	104.2*	118.7*	66.6*
COC(=O)c1cc([N+](=O)[O-])c(-n2cncn2)c([N+](=O)[O-])c1	.	.	50.2*	.	109.7*	17.4	.	B2AR ag CP1=33.6*;B2AR FAP counter=i
CCN(CC)S(=O)(=O)c1ccc(=O)n(CC(=O)N2Cc3ccccc3CC2C(N)=O)c1 (stereo not drawn)	-2.8	.	1.4	1.2	.	.	.
COc1ccc(N=c2oc3ccc(OC)cc3cc2-c2nc3ccccc3[nH]2)cc1	84.3*	3.1	-1.6	134.7*	101.9*	107.0*	132.6*	UPR CHOP confirm=147.0*
CCc1ccc(NC(=O)C(CC)Sc2nc3cc4c(cc3c(=O)n2Cc2ccco2)OCO4)cc1 (stereo not drawn)	105.5*	18.1	1.2	96.3*	96.3*	-60.0	127.4*	UPR CHOP confirm=87.7*
CCCCCCN=C(C)c1ccccc1O	2.4	4.4	-2.5	-1.3	-13.0	.	.
CCc1ccc(-c2nc(CN3CCC(C(=O)NCCN(CC)c4ccccc4)CC3)c(C)o2)cc1	56.6*	36.5	41.5	3.7	98.2*	105.3*	35.2*
CC(=O)Nc1ccc(NC(=O)c2nc(S(=O)(=O)Cc3ccccc3)ncc2Cl)cc1	-10.4	11.3	13.9	-10.3	.	.	.
CC(=O)c1ccc(OCC(=O)N2CCCC(Nc3ccc(C)c(C)c3)C2)cc1 (stereo not drawn)	-0.6	-15.7	1.5	-0.2	.	.	.
CC(C)(C)C(=O)NC(=S)NNC(=O)C(c1ccccc1)c1ccccc1	42.8*	1.5	1.8	11.7	106.2*	121.4*	47.9*
O=S(=O)(/N=C(\Sc1ccc(Cl)cc1)c1ccccc1)c1ccccc1	43.5*	9.3	4.8	21.4	102.5*	35.3	2.5
CCN(CC)S(=O)(=O)c1ccc(N2CCN(C)CC2)c(NC(=O)Nc2ccc(C)cc2)c1	2.1	-1.8	12.7	6.6	.	.	.
CCOC(=O)N1CCC(C(=O)NNC(=O)c2ccc(Cl)cc2Cl)CC1	-7.5	1.3	-6.8	-2.7	.	.	.
CCOc1ccc(C(=O)C(CCC(CN(C)C)C(=O)c2ccc(OCC)cc2)CN(C)C)cc1 (stereo not drawn)	.	.	110.0*	.	105.8*	75.9*	.	B2AR ag CP1=82.3;B2AR FAP counter=i
COc1ccc(Cl)cc1N1C(=O)CN(Cc2cc(OC)c(OC)c(OC)c2)C1=S	-5.7	27.1	17.0	1.7	.	.	.
Cc1ccc(OCCNC(=O)CCNS(=O)(=O)c2ccc3ccccc3c2)cc1	-0.7	-2.0	5.4	-0.5	.	.	.
Cc1cnc(NC(=O)c2cc3c(C)nn(Cc4ccccc4Cl)c3s2)s1	43.2*	3.0	-2.3	4.0	104.0*	8.6	82.0*
CCOC(=O)c1cnc(-n2nc(C)cc2C)nc1NC1CCCCC1	39.6*	-2.8	-8.1	99.4*	106.4*	116.8*	11.6	UPR CHOP confirm=34.2*
Cc1cccc(NC(=O)/C(C#N)=C/c2cn(CC(=O)NCc3ccco3)c3ccccc23)c1C	57.4*	35.9	-17.0	1.3	108.8*	90.5*	167.9*
C=C(C)COc1ccc(-c2n[nH]c(C)c2-c2ccc(OC)cc2)c(O)c1	-4.6	14.2	53.2*	-0.9	107.5*	28.8	.	B2AR ag CP1=114.6;B2AR FAP counter=i
CCOC(=O)c1c(NC(=O)Cc2cccs2)sc(C(=O)NC2CCCCC2)c1C	54.6*	9.8	8.0	9.5	105.9*	74.4*	43.3*
Cc1ccccc1OCc1n(CC(=O)OC2CC(C)CCC2C(C)C)c2ccccc2[n+]1C (stereo not drawn)	45.1*	4.8	108.3*!	7.2	107.6*	137.2*	22.4	B2AR ag CP1=97.0;B2AR FAP counter=i
COc1cc(C#N)c(NS(=O)(=O)c2ccc3[nH]c(=O)sc3c2)cc1OC	2.8	-2.5	-6.7	0.3	.	.	.
Nc1c(C(=O)NCc2ccc(F)cc2)c2nc3ccccc3nc2n1CCCN1CCOCC1	3.0	17.5	21.6	2.1	-29.8	.	.
Cc1ccc(-c2[nH]ncc2/C=N/n2c(COc3ccccc3)nc3ccccc3c2=O)cc1	36.8*	-6.3	1.6	4.7	99.1*	108.0*	45.3*
SMILES	XBP1 UPR activ	VLA-4 inh	Beta2AR agonist	CHOP UPR activ	CHOP inh	CHOP inh conf	XBP1 UPR conf	others
Cc1ccc2nc(SCC(=O)Nc3cc(C(F)(F)F)ccc3N3CCOCC3)[nH]c2c1	35.4*	31.8	22.1	2.0	.	9.5	39.7*
COc1ccccc1-c1cc(C(F)(F)F)nc(S(=O)(=O)CCCC(=O)N2CCOCC2)n1	-9.9	-7.8	46.8*	-4.8	.	67.3	.	B2AR ag CP1=92.2;B2AR FAP counter=i
CN(c1cccc2cccnc12)S(=O)(=O)c1ccccc1	5.0	5.7	-2.1	0.8	.	.	.	B2AR ag CP1=102.5;B2AR FAP counter=i
Cc1cc(Nc2cccc([N+](=O)[O-])c2)n2c(nc3ccccc32)c1C#N	37.0*	11.8	5.6	18.4	103.1*	86.9*	11.6
Cc1sc(NC(=O)c2ccco2)c(C(c2ccc(F)cc2)N2CCN(C)CC2)c1C (stereo not drawn)	0.6	10.9	6.2	1.1	39.0	.	.
O=C1OC(/C=C/c2ccccc2)=NC/1=C/C=C/c1ccccc1	-0.3	16.6	8.1	0.6	27.0	.	.
N#Cc1ccsc1NC(=O)C1=COCCO1	-0.4	0.0	-2.8	-0.8	.	.	.
O=c1[nH]c2ccccc2cc1CN(Cc1cccnc1)S(=O)(=O)c1ccc([N+](=O)[O-])cc1	-6.3	-3.1	-18.1	2.1	.	.	.	B2AR ag CP1=150.7;B2AR FAP counter=i
Cc1ccc(C(=O)NC2CCCc3ccccc32)cc1[N+](=O)[O-] (stereo not drawn)	5.2	13.6	-8.2	-0.4	.	.	.
CCN(CC)S(=O)(=O)c1cccc2cccnc12	0.4	0.1	-0.3	-2.4	-2.7	.	.
CC1CN(S(=O)(=O)c2ccc(C(=O)Nc3nc(-c4cc5ccccc5o4)cs3)cc2)CC(C)O1 (stereo not drawn)	48.2*	-7.4	3.0	12.8	106.6*	72.8*	134.1*
